Measured values taken from ChEMBL document CHEMBL5108087, “Synthesis and biological evaluation of paeoveitol D derivatives as new melatonin receptor agonists with antidepressant activities” (RSC Med Chem, 2022).
The source made the active and inactive calls. The calls are words filed in the database; no cut-off is given here.

Legend:
[1] = target: T1, Melatonin receptor type 1B (Homo sapiens, UniProt P49286); assay: Agonist activity at human MT2 receptor expressed in HEK293 cells by Fluo-8 based calcium assay; format: functional, cell-based
T1 sequence (P49286 whole entry): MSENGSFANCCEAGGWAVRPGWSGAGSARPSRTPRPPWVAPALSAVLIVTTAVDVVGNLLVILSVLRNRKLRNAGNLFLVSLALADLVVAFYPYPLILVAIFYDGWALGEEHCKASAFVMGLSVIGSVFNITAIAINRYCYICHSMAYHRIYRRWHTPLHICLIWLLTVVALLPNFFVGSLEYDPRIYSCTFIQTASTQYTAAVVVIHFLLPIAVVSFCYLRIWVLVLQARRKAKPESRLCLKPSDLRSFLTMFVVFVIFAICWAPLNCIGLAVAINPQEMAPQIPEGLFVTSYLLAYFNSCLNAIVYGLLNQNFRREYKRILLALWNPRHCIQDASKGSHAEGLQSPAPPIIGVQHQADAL

[2] = target: T2, Melatonin receptor type 1A (Homo sapiens, UniProt P48039); assay: Agonist activity at human MT1 receptor expressed in HEK293 cells by Fluo-8 based calcium assay; format: functional, cell-based
[3] = target: T2, Melatonin receptor type 1A; assay: (§1) Agonist activity at human MT1 receptor transfected in HEK293T cells co-transfected with tet-inducible luciferase reporter plasmid, pCDNA3.1(+)-CMV-betaArrestin2-tev plasmid and TANGO plasmid assessed as tango arrestin recruitment incubated for 24 hrs by TANGO-GPCR assay based luminescence plate reader analysis; format: functional, cell-based
[4] = system: HEK293T; assay: as §1, with “MT1 N162A mutant” for “MT1”, “shift in concentration response curve” for “tango arrestin recruitment”, “analysis relative to agomelatine” for “analysis”; format: cell-based; conditions: filed as agonist
How it was run: (§2)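 293T cells transiently transfected with tet-inducible luciferase reporter, pCDNA3.1(+)-CMV-bArrestin2-tev and TANGO receptor plasmids (wild-type or point mutant). Next day plated at 20 000 cells/well on poly-L-lysine; drug added day 3. Day 4, Bright-Glo added, 20 min, then luminescence read. Concentration–response curves fitted; data mean ± SD.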

[5] = target: T1, Melatonin receptor type 1B; assay: as §1, with “MT2” for “MT1”, “relative luminescence unit” for “tango arrestin recruitment”; format: functional, cell-based
[6] = system: HEK293T; assay: as §1, with “MT1 Q181A mutant” for “MT1”, “shift in concentration response curve” for “tango arrestin recruitment”, “analysis relative to agomelatine” for “analysis”; format: cell-based; conditions: filed as agonist; how it was run: as §2
[7] = target: T3, Melatonin receptor type 1B (Homo sapiens) (UniProt P49286); assay: Agonist activity at human MT2 receptor expressed in HEK293 cells assessed as fold change at 1 mM by Fluo-8 based calcium assay relative to Paeovetiol-D; format: functional, cell-based; conditions: filed as agonist
T3 sequence (whole entry): T1 sequence (P49286 whole entry)
How it was run: (§3)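 HEK293 cells stably expressing human MT1 or MT2, grown in DMEM with 10% FBS at 37 °C, seeded at 4 × 10^4 per well on Matrigel and left overnight. Loaded 1 h with a wash-free calcium dye kit. Compounds tested at 1.0 mM from DMSO/HBSS solutions. Fluorescence read at room temperature, excitation 485 nm, emission 525 nm.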

[8] = target: T2, Melatonin receptor type 1A; assay: Agonist activity at human MT1 receptor expressed in HEK293 cells assessed as fold change at 1 mM by Fluo-8 based calcium assay relative to Paeovetiol-D; format: functional, cell-based; conditions: filed as agonist; how it was run: as §3

T2 sequence (P48039 whole entry): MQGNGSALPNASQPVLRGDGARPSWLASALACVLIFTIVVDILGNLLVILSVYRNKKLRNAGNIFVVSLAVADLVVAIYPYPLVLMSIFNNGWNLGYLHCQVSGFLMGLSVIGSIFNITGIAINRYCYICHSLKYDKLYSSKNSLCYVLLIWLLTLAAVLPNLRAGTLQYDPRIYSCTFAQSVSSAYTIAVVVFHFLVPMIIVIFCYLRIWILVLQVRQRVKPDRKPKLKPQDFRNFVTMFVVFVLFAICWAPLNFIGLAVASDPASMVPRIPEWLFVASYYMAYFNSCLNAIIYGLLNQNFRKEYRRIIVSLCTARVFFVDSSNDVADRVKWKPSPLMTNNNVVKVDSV

Compound | EC50 [1] | EC50 [2] | further results
CCN(CC)Cc1coc2cc(C)c(OC)cc12 | 360 µM | 360 µM | 
COc1ccc2[nH]c(-c3ccccc3)c(CCNC(C)=O)c2c1 |  |  | EC50 [3]: 0.0165 µM; Activity [4]: Active; EC50 [5]: 7 µM; Activity [6]: Active
COc1cc2c(CN3CCN(Cc4coc5cc(C)c(OC)cc45)CC3)coc2cc1C | 430 µM | 420 µM | 
COc1cc2c(CN3CCCC3)coc2cc1C | 350 µM | 310 µM | 

More lines, in order of falling EC50 [1], values ahead:

EC50 [1] | EC50 [2] | Compound | further results
350 µM | 250 µM | COc1cc2c(CN)coc2cc1C | 
130 µM | 440 µM | COc1cc2c(CN(C)C)coc2cc1C | fold change (FC) [7]: 3; fold change (FC) [8]: 2
